We go through six compounds from ChEMBL document CHEMBL1157362, “Pharmacokinetics of the anti-human immunodeficiency virus agent 1-(beta-D-dioxolane)thymine in rhesus monkeys” (Antimicrob Agents Chemother, 2007).

A short description of data set [1]: Systemic clearance in rhesus monkey at 33.3 mg/kg, iv. Type of data set: ADME, organism-based, Macaca mulatta. Set-up: dose 33.3 mg/kg, route intravenous. As to conditions: in vivo. Summed up:
(§1)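 Rhesus monkeys (three) got a single 33.3 mg/kg dose orally by gastric intubation in water, then i.v. in saline after a washout of at least 4 weeks. Animals were under ketamine/Telazol anesthesia. Femoral-vein blood was drawn at 0–24 h. Serum was acetonitrile-extracted with AZT internal standard and assayed by HPLC-UV at 266 nm. Parameters came from a simultaneous two-compartment fit weighted 1/(predicted)2. F was from AUCoral = F x AUCi.v.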

Data set [2] is described as follows: Central volume of distribution in rhesus monkey at 33.3 mg/kg, iv. Type of data set: ADME, organism-based, Macaca mulatta. Further details: dose 33.3 mg/kg, route intravenous. As to conditions: in vivo, read-out: Vc. Summed up:
as §1

Data set [3] can be described thus: Terminal phase half life in rhesus monkey at 33.3 mg/kg, iv. In kind it is ADME, organism-based, Macaca mulatta. Set-up: dose 33.3 mg/kg, route intravenous. The settings on record: in vivo. Summed up: as §1
Data set [4] can be described thus: Volume of distribution at steady state in rhesus monkey at 33.3 mg/kg, iv. Type of data set: ADME, organism-based, Macaca mulatta. Set-up: dose 33.3 mg/kg, route intravenous. As to conditions: in vivo, read-out: Vdss. Summed up: as §1
Data set [5] is described as follows: AUC in rhesus monkey at 33.3 mg/kg, iv. Type of data set: ADME, organism-based, Macaca mulatta. Set-up: dose 33.3 mg/kg, route intravenous. The settings on record: plasma. Summed up:
as §1

Data set [6] in a line: Mean residence time in rhesus monkey at 33.3 mg/kg, iv. Type of data set: ADME, organism-based, Macaca mulatta. Set-up: dose 33.3 mg/kg, route intravenous. The settings on record: in vivo. Summed up: as §1
A short description of data set [7]: Renal clearance in rhesus monkey at 33.3 mg/kg, iv. Type of data set: ADME, organism-based, Macaca mulatta, Kidney. Further details: dose 33.3 mg/kg, route intravenous. As to conditions: in vivo, read-out: CL_renal (converted). Summed up: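 Renal clearance was derived by fitting 0–8 h urinary excretion (HPLC-UV) to dXu/dt = Clrenal x Cp. Cp was the serum concentration predicted by the two-compartment serum fit, and the urine fit was unweighted. Dose was 33.3 mg/kg.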

A short description of data set [8]: AUC in rhesus monkey at 33.3 mg/kg, po. As to conditions: plasma. In kind it is ADME, organism-based, Macaca mulatta. Set-up: dose 33.3 mg/kg, route oral. Summed up: as §1
A short description of data set [9]: Mean residence time in rhesus monkey at 33.3 mg/kg, po. The settings on record: in vivo. In kind it is ADME, organism-based, Macaca mulatta. Further details: dose 33.3 mg/kg, route oral. Summed up:
as §1

A short description of data set [10]: Tmax in rhesus monkey at 33.3 mg/kg, po. Type of data set: ADME, organism-based, Macaca mulatta. Further details: dose 33.3 mg/kg, route oral. As to conditions: in vivo. Summed up:
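Oral gastric-intubation dose of 33.3 mg/kg in water given to rhesus monkeys under ketamine/Telazol anesthesia. Serial femoral-vein serum was sampled from 0.25 to 24 h and assayed by reverse-phase HPLC-UV at 266 nm. Time of peak was taken from a two-compartment model fitted with an absorption lag.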

Data set [11] can be described thus: Cmax in rhesus monkey at 33.3 mg/kg, po. As to conditions: in vivo. Set-up: dose 33.3 mg/kg, route oral. In kind it is ADME, organism-based, Macaca mulatta. Summed up:
as §1

A short description of data set [12]: Oral bioavailability in rhesus monkey at 33.3 mg/kg. Type of data set: ADME, organism-based, Macaca mulatta. As to conditions: in vivo. Summed up: as §1
Data set [13] in a line: Biodistribution in rhesus monkey urine assessed as dose recovered unchanged at 33.3 mg/kg, po after 8 hrs. In kind it is ADME, organism-based, Macaca mulatta. Further details: dose 33.3 mg/kg, route oral. The settings on record: read-out: Drug uptake. Summed up: (§2)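 Monkeys were catheterized and dosed with 33.3 mg/kg by i.v. or oral route under anesthesia. Urine was collected in intervals over 0–8 h. Untreated urine was incubated 12 h at 37°C in acetate/phosphate buffer pH 5.8 and spiked with AZT internal standard. Unchanged drug was quantified by HPLC-UV at 266 nm against urine standard curves of 0.1–100 µg/ml.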

The nature of data set [14]: Biodistribution in rhesus monkey urine assessed as dose recovered unchanged at 33.3 mg/kg, iv after 8 hrs. Set-up: dose 33.3 mg/kg, route intravenous. As to conditions: read-out: Drug uptake. In kind it is ADME, organism-based, Macaca mulatta. Summed up:
as §2

In data set [15] the test system is Rhesus monkey. Put plainly: Drug elimination in rhesus monkey assessed as beta-dioxolane-thymine-glucuronide elimination at 33.3 mg/kg, po. In kind it is ADME, organism-based, Macaca mulatta. Set-up: dose 33.3 mg/kg, route oral. As to conditions: in vivo. Summed up:
(§3)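 Glucuronide was estimated indirectly in 0–8 h urine after a 33.3 mg/kg i.v. or oral dose. Urine was treated with β-glucuronidase (500 U/ml, freshly prepared) in acetate/phosphate buffer pH 5.8 for 12 h at 37°C. Untreated urine served as the parallel sample. Glucuronide was taken as the difference in parent drug between the two samples by HPLC-UV. Its presence was screened by ESI MS/MS.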

In data set [16] the test system is Rhesus monkey. Put plainly: Drug elimination in rhesus monkey assessed as beta-dioxolane-thymine-glucuronide elimination at 33.3 mg/kg, iv. In kind it is ADME, organism-based, Macaca mulatta. As to conditions: in vivo. Set-up: dose 33.3 mg/kg, route intravenous. Summed up: as §3
Data set [17] is described as follows: Drug level in rhesus monkey cerebrospinal fluid at 33.3 mg/kg, iv after 1 hr. Type of data set: ADME, organism-based, Macaca mulatta. Set-up: dose 33.3 mg/kg, route intravenous. The settings on record: read-out: Drug uptake. Summed up: (§4)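 Cerebrospinal fluid was drawn by cisternal or lumbar tap 1 and 2 h after a 33.3 mg/kg i.v. or oral dose in anesthetized rhesus monkeys. Samples were kept frozen at –70°C. AZT internal standard was added, and the sample was injected directly for HPLC-UV at 266 nm against water-based standards of 0.1–25 µg/ml.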

Data set [18] can be described thus: Drug level in rhesus monkey cerebrospinal fluid at 33.3 mg/kg, iv after 2 hrs. Type of data set: ADME, organism-based, Macaca mulatta. Further details: dose 33.3 mg/kg, route intravenous. As to conditions: read-out: Drug uptake. Summed up:
as §4

The nature of data set [19]: Drug level in rhesus monkey cerebrospinal fluid at 33.3 mg/kg, po after 1 hr. Type of data set: ADME, organism-based, Macaca mulatta. Set-up: dose 33.3 mg/kg, route oral. As to conditions: read-out: Drug uptake. Summed up: as §4
Data set [20] is described as follows: Drug level in rhesus monkey cerebrospinal fluid at 33.3 mg/kg, po after 2 hrs. In kind it is ADME, organism-based, Macaca mulatta. Set-up: dose 33.3 mg/kg, route oral. As to conditions: read-out: Drug uptake. Summed up: as §4
Data set [21] in a line: Ratio of drug level in cerebrospinal fluid to plasma of rhesus monkey at 33.3 mg/kg, iv after 1 hr. Type of data set: ADME, organism-based, Macaca mulatta, CSF/Plasma. Set-up: dose 33.3 mg/kg, route intravenous. Summed up:
(§5)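 CSF was taken by cisternal or lumbar tap at 1 and 2 h after a 33.3 mg/kg i.v. or oral dose, along with femoral-vein serum. Both were quantified by HPLC-UV at 266 nm with AZT internal standard. The ratio was CSF concentration divided by serum concentration at the same time.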

The nature of data set [22]: Ratio of drug level in cerebrospinal fluid to plasma of rhesus monkey at 33.3 mg/kg, iv after 2 hrs. In kind it is ADME, organism-based, Macaca mulatta, CSF/Plasma. Further details: dose 33.3 mg/kg, route intravenous. Summed up: as §5
Data set [23] can be described thus: Ratio of drug level in cerebrospinal fluid to plasma of rhesus monkey at 33.3 mg/kg, po after 1 hr. Type of data set: ADME, organism-based, Macaca mulatta, CSF/Plasma. Set-up: dose 33.3 mg/kg, route oral. Summed up: as §5
Data set [24] is described as follows: Ratio of drug level in cerebrospinal fluid to plasma of rhesus monkey at 33.3 mg/kg, po after 2 hrs. Type of data set: ADME, organism-based, Macaca mulatta, CSF/Plasma. Set-up: dose 33.3 mg/kg, route oral. Summed up: as §5
Data set [25] has as its system Rhesus monkey. The data set can be described thus: Tlag in rhesus monkey at 33.3 mg/kg, po. As to conditions: in vivo.
A short description of data set [26]: Cmax in rhesus monkey. In kind it is ADME, organism-based, Macaca mulatta. The settings on record: in vivo.
A short description of data set [27]: Oral bioavailability in rhesus monkey. Type of data set: ADME, organism-based, Macaca mulatta. As to conditions: in vivo.
The test system of data set [28] is Rhesus monkey. The data set can be described thus: AUC in rhesus monkey. The settings on record: in vivo. Type of data set: ADME, organism-based, Macaca mulatta, Plasma.
Data set [29] in a line: Terminal phase half life in rhesus monkey. Type of data set: ADME, organism-based, Macaca mulatta. As to conditions: in vivo.
The nature of data set [30]: Central volume of distribution in rhesus monkey. Type of data set: ADME, organism-based, Macaca mulatta. The settings on record: in vivo, read-out: Vc.
Data set [31] is described as follows: Volume of distribution at steady state in rhesus monkey. In kind it is ADME, organism-based, Macaca mulatta. The settings on record: in vivo, read-out: Vdss.
The nature of data set [32]: Oral bioavailability in rhesus monkey at 60 mg/kg. The settings on record: in vivo. Type of data set: ADME, organism-based, Macaca mulatta.
Data set [33] can be described thus: Oral bioavailability in cynomolgus monkey. In kind it is ADME, organism-based, Macaca fascicularis. The settings on record: in vivo.
Data set [34] in a line: Oral bioavailability in mouse. In kind it is ADME, organism-based. As to conditions: in vivo.
Data set [35] is described as follows: Oral bioavailability in human. In kind it is ADME, organism-based. The settings on record: in vivo.
A short description of data set [36]: Drug elimination in monkey urine after 30 days. Type of data set: ADME, organism-based, Macaca mulatta. As to conditions: rhesus monkey, Activity.

In [1], `Cc1cn([C@H]2CO[C@@H](CO)O2)c(=O)[nH]c1=O` had a clearance of 6 mL/min/kg. The Vd in [2] is 0.52 L/kg; in data set [4], 1.02 L/kg. Besides, the half-life in data set [3] was 2.16 h. Besides, the figures for the area under the curve (AUC) in data set [5] and in [8] were 416 µM·h and 387 µM·h, respectively. Besides, the MRT in data set [6] was determined as 2.88 h; in data set [9], 3.26 h. The CL renal in data set [7] was 3 mL/min/kg. Besides, the Tmax in data set [10] was determined as 0.5 h. The compound also yielded a Cmax in [11] of 105 µM. The compound further displayed a bioavailability in data set [12] of 95%. The dose excreted at 8 h came out at 48% in [13] and 40% in [14]. In addition, the Drug uptake was found to be 8% with Rhesus monkey [15] and 4% in the data set on Rhesus monkey [16]. Also, the results for the concentration at 1 h in data set [17] and in data set [19] were 7.8 µM and 3.2 µM, respectively. In addition, the results for the concentration at 2 h in data set [18] and in data set [20] were 12.3 µM and 4.2 µM, respectively. Moreover, the partition ratio (Kp) at 1 h in [21] is 0.09; in data set [23] it was 0.05. Moreover, the Kp at 2 h in data set [22] worked out at 0.18; in data set [24] it was 0.06. The compound further returned a Tlag in the data set with Rhesus monkey [25] of 0.51 h.

Take `Nc1nc2c(ncn2[C@H]2CO[C@@H](CO)O2)c(=O)[nH]1`: the concentration in data set [26] peaked (Cmax) at 50 µM.

As for `Nc1nc(=O)n([C@H]2CO[C@@H](CO)O2)cc1F`, in [27], the bioavailability is 38%. In addition, the Cmax in data set [26] was 34.4 µM. Further, in the data set with Rhesus monkey [28], the AUC was 197 µM·h. In [29], this compound gave a half-life of 2.48 h. Besides, the Vd in data set [30] and in [31] was 0.53 L/kg throughout.

Compound `Nc1nc(N)c2ncn([C@H]3CO[C@@H](CO)O3)c2n1` [AMDOXOVIR] registered a bioavailability in data set [27] of 30%.

Turning to `Cc1cn([C@H]2C=C[C@@H](CO)O2)c(=O)[nH]c1=O` [STAVUDINE], the bioavailability in [32] was determined as 25%; in [33] it was 83%; in [34], 100%; in [35], 100%. The compound further showed a half-life in data set [29] of 0.8 h. In data set [36], this compound came in with a dose excreted at 720 h of under 50%.

In turn, `Cc1cn([C@H]2C[C@H](N=[N+]=[N-])[C@@H](CO)O2)c(=O)[nH]c1=O` [ZIDOVUDINE] displayed a bioavailability in data set [32] of 90%. The same compound had a half-life in data set [29] of 0.8 h.

The term clearance denotes a measure of how efficiently the substance is removed, as volume per time. In general, half-life refers to the time needed for the level to fall by half in the phase considered. As usually defined, the AUC is the area under the concentration-time curve, a measure of exposure. A word on the MRT: it is the average time that molecules of a dose stay in the body. Usually Tmax stands for the time at which the peak concentration occurs. Broadly, the Cmax is the peak of the concentration-time curve. The term bioavailability denotes dose-corrected exposure relative to a reference, in per cent. Broadly, the Kp is tissue or fluid exposure divided by exposure in the circulation.
